According to ChEMBL document CHEMBL5260806, “Hydrogen peroxide activated quinone methide precursors with enhanced DNA cross-linking capability and cytotoxicity towards cancer cells” (Eur J Med Chem, 2017):
pIC50: −log10 of the molar value. Active and inactive are the calls of the source. No cut-off for these calls is given here.

How the values were obtained:
[1] = system: DNA; experiment: Induction of [32P]-labeled 49-mer oligonucleotide duplex DNA 25 (unknown origin) interstrand cross-linking at 2 mM for 24 hrs without H2O2 by PAGE; type: functional
[2] = system: DNA; experiment: Induction of [32P]-labeled 49-mer oligonucleotide duplex DNA 25 (unknown origin) interstrand cross-linking at 2 mM for 48 hrs in presence of 2mM H2O2 by PAGE; type: functional
[3] = system: ACHN; experiment: Anticancer activity against human ACHN cells assessed inhibition of cell growth after 48 hrs by CellTiter-Glo luminescent assay; type: functional, cell-based
Method in brief: (§1)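 Renal lines grown in RPMI 1640 with 5% FBS and 2 mM L-glutamine, plated at 5,000–10,000 cells/well in 384-well plates and held 2–3 h at 37 °C, 5% CO2. Compounds were made as 20 mM DMSO stocks, given as ten 2-fold serial dilutions diluted 1:100 into cells, and incubated 48 h. Read-out was CellTiter-Glo luminescence after 10 min at room temperature.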

[4] = system: SN12C; experiment: Anticancer activity against human SN12C cells assessed inhibition of cell growth after 48 hrs by CellTiter-Glo luminescent assay; type: functional, cell-based
Method in brief: (§2)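 Renal lines grown in RPMI 1640 with 5% FBS and 2 mM L-glutamine, seeded into 384-well plates at 5,000–10,000 cells/well, held 2–3 h at 37 °C, 5% CO2. DMSO stocks (20 mM) serially halved ten times and added at 1:100. Cells exposed 48 h at 37 °C; CellTiter-Glo added, 10 min at room temperature, luminescence read.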

[5] = system: 786-0; experiment: Anticancer activity against human 786-0 cells assessed inhibition of cell growth after 48 hrs by CellTiter-Glo luminescent assay; type: functional, cell-based; settings: 786-0, 48 h; method in brief: as §1
[6] = system: UO-31; experiment: Anticancer activity against human UO-31 cells assessed inhibition of cell growth after 48 hrs by CellTiter-Glo luminescent assay; type: functional, cell-based; settings: UO-31, 48 h; method in brief: as §2
[7] = system: A498; experiment: Anticancer activity against human A498 cells assessed inhibition of cell growth after 48 hrs by CellTiter-Glo luminescent assay; type: functional, cell-based; settings: A498, 48 h
Method in brief: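 Human tumour cells kept in RPMI 1640 with 5% FBS and 2 mM L-glutamine, seeded at 5,000–10,000 cells/well and left 2–3 h at 37°C, 5% CO2. Drugs taken from 20 mM DMSO stocks, serially halved ten times in DMSO, then added at 1:100 dilution. Cells exposed for 48 h at 37°C. Viability read by CellTiter-Glo luminescence after 10 min at room temperature.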

[8] = Anticancer activity against human CLL cells assessed as reduction in cell viability incubated for 24 hrs by Annexin/PI staining based fluorescence assay; type: functional
Method in brief: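 CLL lymphocytes were taken from patients' peripheral blood (n=3) by Ficoll-Hypaque, suspended in 10% autologous plasma in RPMI, and exposed to 1, 5, 10, 20, 50 and 100 µM. Viability was measured by annexin V/propidium iodide binding. IC50 comes from one representative patient.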

[9] = system: TK-10; experiment: Anticancer activity against human TK-10 cells assessed inhibition of cell growth after 48 hrs by CellTiter-Glo luminescent assay; type: functional, cell-based; settings: TK-10, 48 h; method in brief: as §2
[10] = system: CLL cell; experiment: Induction of DNA damage in chronic lymphocytic leukemia patient lymphocytes assessed as gamma-H2Ax phosphorylation at Ser139 residue at 10 uM after 24 hrs by FITC-staining based flow cytometry; type: functional; settings: Homo sapiens
Method in brief: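 Patient CLL lymphocytes, Ficoll-hypaque isolated, in RPMI with 10% autologous plasma, untreated or exposed to 10 µM for 24 h. Cells washed in PBS, fixed in ice-cold 70% ethanol and held at −20 °C. Then permeabilised, stained with FITC anti-H2AX Ser139 antibody and read by flow cytometry.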

[11] = system: CAKI-1; experiment: Anticancer activity against human CAKI-1 cells assessed inhibition of cell growth after 48 hrs by CellTiter-Glo luminescent assay; type: functional, cell-based; settings: CAKI-1, 48 h; method in brief: as §1
[12] = system: MDA-MB-468; experiment: Anticancer activity against human MDA-MB-468 cells assessed inhibition of cell growth after 48 hrs by CellTiter-Glo luminescent assay; type: functional, cell-based; settings: MDA-MB-468, 48 h
Method in brief: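 Cells grown in RPMI 1640 with 5% fetal bovine serum and 2 mM L-glutamine, seeded at 5,000–10,000 cells/well in 384-well plates, preincubated 2–3 h at 37°C, 5% CO2. DMSO stocks (20 mM) serially diluted 2-fold ten times, then added at 1:100. Exposure 48 h at 37°C. Viability read by CellTiter-Glo luminescence after 10 min at room temperature; IC50 derived.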

[13] = system: DNA; experiment: Potentiation of H2O2 induced [32P]-labeled 49-mer oligonucleotide duplex DNA 25 (unknown origin) interstrand cross-linking at pH 8 in phosphate buffer solution assessed as rate constant and measured for 24 hrs by PAGE analysis; type: functional
[14] = Toxicity in healthy human lymphocytes assessed as reduction in cell viability at 10 uM after 24 hrs by Annexin/PI staining based fluorescence assay; settings: lymphocyte
Method in brief: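 Normal donor lymphocytes (n=2) isolated from peripheral blood by Ficoll-hypaque, in RPMI with 10% autologous plasma. Exposed to 10 µM for 24 h; % viable cells by annexin/PI binding.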

[15] = system: CLL cell; experiment: Induction of DNA damage in chronic lymphocytic leukemia patient lymphocytes assessed as apoptosis rate at 10 uM after 24 hrs by annexin/PI staining based flow cytometry; type: functional; settings: Homo sapiens
[16] = system: DNA; experiment: Induction of [32P]-labeled 49-mer oligonucleotide duplex DNA 25 (unknown origin) interstrand cross-linking assessed as increase in cross linking with increase of pH from 2 to 9 at 2 mM for 24 hrs in presence of H2O2 by PAGE analysis; type: functional

With `CC(=O)OCc1cccc(COC(C)=O)c1B1OC(C)(C)C(C)(C)O1` the Activity [1] was 0% and the Activity [2] was 20%.
For `O=C(O)CCCc1ccc(N(CCCl)CCCl)cc1` [CHLORAMBUCIL], the pIC50 [3] was 3.88, the pIC50 [4] was 3.87 and the pIC50 [5] was 4.26. The pIC50 [6] was 4.39, the pIC50 [7] was 3.55 and the pIC50 [8] was 4.01.
Work on `CC1(C)OB(c2c(CBr)cc(O)cc2CBr)OC1(C)C` yielded an Activity [1] of 0%, a pIC50 [3] of 4.45 and a pIC50 [9] of 4.45. For the same molecule, the Activity [10] was “Active”, the Activity [2] was 50% and the pIC50 [11] was 4.42. The pIC50 [4] was 4.61, the pIC50 [12] was 4.96 and the Ka [13] was 0.000201 s⁻¹. The Activity [14] was “Non-Toxic”, the pIC50 [5] was 4.56 and the pIC50 [6] was 4.71. For the same molecule, the pIC50 [8] was 4.68 and the Activity [15] was “Active”.
`N[C@@H](Cc1ccc(N(CCCl)CCCl)cc1)C(=O)O` [MELPHALAN] gave a pIC50 [3] of 4.28, a pIC50 [9] of 4.26 and a pIC50 [4] of 4.15. For the same molecule, the pIC50 [5] was 4.72, the pIC50 [6] was 4.37 and the pIC50 [7] was 3.87. For the same molecule, the pIC50 [8] was 4.11.
Work on `COc1cc(COC(C)=O)c(B2OC(C)(C)C(C)(C)O2)c(COC(C)=O)c1` yielded an Activity [1] of 0% and an Activity [2] of 26%.
With `CC(=O)OCc1cc(O)cc(COC(C)=O)c1B1OC(C)(C)C(C)(C)O1` the Activity [1] was 0% and the Activity [2] was 32%.
With `COc1cc(OC)c(CBr)c(B2OC(C)(C)C(C)(C)O2)c1CBr` the Activity [2] was 20%.
`CC1(C)OB(c2c(CBr)cccc2CBr)OC1(C)C` gave an Activity [1] of 0%, a pIC50 [3] of 4.57 and a pIC50 [9] of 4.67. The Activity [10] was “Active”, the Activity [2] was 22% and the pIC50 [4] was 4.57. The pIC50 [12] was 4.92, the Ka [13] was 8.8e-05 s⁻¹ and the Activity [14] was “Non-Toxic”. It also gave a pIC50 [5] of 4.69, a pIC50 [6] of 4.60 and a pIC50 [7] of 4.48. For the same molecule, the pIC50 [8] was 4.32 and the Activity [15] was “Active”.
With `COc1c(CBr)c(B2OC(C)(C)C(C)(C)O2)c(CBr)c(OC)c1OC` the Activity [1] was 0%, the Activity [2] was 0% and the Activity [16] was “inactive”.
